Changes are numbered by the printed parent chain. Like-named read-outs stand apart in the source and are kept apart here.
Key:
[1] = biological target: PRC2 (Homo sapiens, UniProt Q15910); test: Mass spectrometry of covalent labeling, PRC2; format: binding
[2] = biological target: T1, SETD8 (Homo sapiens, UniProt Q9NQR1); test: SETD8 scintillation proximity assay; format: biochemical
T1 sequence (Q9NQR1 232-393): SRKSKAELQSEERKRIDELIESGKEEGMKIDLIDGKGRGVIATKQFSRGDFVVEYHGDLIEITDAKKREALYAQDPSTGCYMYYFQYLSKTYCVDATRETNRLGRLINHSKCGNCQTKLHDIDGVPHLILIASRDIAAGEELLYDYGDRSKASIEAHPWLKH

[3] = biological target: T1, SETD8; test: Residual enzymatic activity of the purified 3-SETD8 adduct; format: biochemical; conditions: purified monomer and dimer of 3-SETD8 adduct
In short: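 SETD8 was incubated with the covalent test compound until adduct formation was complete by MS. The adduct was purified by gel filtration, giving monomer and dimer forms that interconvert. Each form was then tested in the enzymatic assay and compared with wild-type SETD8.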

[4] = biological target: T2, C311S mutant of SETD8 (Homo sapiens, UniProt Q9NQR1, C311S); test: Mass spectrometry of covalent modification, SETD8 C311S mutant; format: binding
T2 sequence (Q9NQR1 232-393 C311S): T1 sequence (Q9NQR1 232-393) with C80S
In short: (§1)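 Catalytic domain of SETD8 (wild type, C311S or C343S; the C311S protein carried a His tag) at 7 μM was incubated with 20–200 μM test compound in water for over 3 h. Samples were analysed by electrospray LC/MS time-of-flight to detect covalent adducts. Masses of each protein without compound were recorded as controls.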

[5] = biological target: SMYD2 (Homo sapiens, UniProt Q9NRG4); test: Mass spectrometry of covalent labeling, SMYD2; format: binding
Chain of SMYD2 (Q9NRG4 whole entry, species assumed): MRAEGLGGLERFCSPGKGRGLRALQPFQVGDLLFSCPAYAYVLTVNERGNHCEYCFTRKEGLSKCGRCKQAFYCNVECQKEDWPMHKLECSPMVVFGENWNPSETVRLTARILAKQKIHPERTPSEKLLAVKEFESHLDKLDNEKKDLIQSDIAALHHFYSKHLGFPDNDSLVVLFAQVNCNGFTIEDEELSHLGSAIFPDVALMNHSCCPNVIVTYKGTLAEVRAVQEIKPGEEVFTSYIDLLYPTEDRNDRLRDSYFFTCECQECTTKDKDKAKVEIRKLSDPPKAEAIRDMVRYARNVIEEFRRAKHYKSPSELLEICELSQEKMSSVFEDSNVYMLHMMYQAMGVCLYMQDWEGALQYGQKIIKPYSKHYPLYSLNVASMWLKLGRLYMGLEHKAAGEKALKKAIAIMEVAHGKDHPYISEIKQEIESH

[6] = biological target: T3, C343S mutant of SETD8 (Homo sapiens, UniProt Q9NQR1, C343S); test: Mass spectrometry of covalent modification, SETD8 C343S mutant; format: binding
T3 sequence (Q9NQR1 232-393 C343S): T1 sequence (Q9NQR1 232-393) with C112S
In short: as §1

[7] = biological target: T4, SMYD3 (Homo sapiens, UniProt Q9H7B4); test: Mass spectrometry of covalent labeling, SMYD3; format: binding
T4 sequence (Q9H7B4 1-428): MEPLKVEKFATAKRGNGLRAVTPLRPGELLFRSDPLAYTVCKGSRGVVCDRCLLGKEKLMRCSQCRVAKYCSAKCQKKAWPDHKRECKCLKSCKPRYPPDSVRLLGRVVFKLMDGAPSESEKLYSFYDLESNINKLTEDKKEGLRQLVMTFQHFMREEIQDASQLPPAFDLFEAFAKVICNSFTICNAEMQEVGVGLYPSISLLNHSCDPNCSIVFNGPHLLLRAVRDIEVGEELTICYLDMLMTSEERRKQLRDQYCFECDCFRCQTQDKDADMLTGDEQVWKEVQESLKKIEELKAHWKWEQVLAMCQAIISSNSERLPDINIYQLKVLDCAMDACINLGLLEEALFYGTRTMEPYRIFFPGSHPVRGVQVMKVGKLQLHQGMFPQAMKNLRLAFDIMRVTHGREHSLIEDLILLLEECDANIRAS

[8] = tested on: H4K20me mark in HeLa cells; test: H4K20me mark in HeLa cells; format: cell-based; conditions: up to 10μM
[9] = tested on: 28 other methyltransferases; test: Methyltransferase selectivity assays; format: biochemical
[10] = biological target: T1, SETD8; test: Mass spectrometry of covalent modification, wild-type SETD8; format: binding; conditions: for covalent adduct formation by MS: purified SETD8 with full SET domain, 3 hours incubation
In short: as §1

[11] = tested on: SETD8; conditions: cited from earlier work

Chain of PRC2 (Q15910 whole entry): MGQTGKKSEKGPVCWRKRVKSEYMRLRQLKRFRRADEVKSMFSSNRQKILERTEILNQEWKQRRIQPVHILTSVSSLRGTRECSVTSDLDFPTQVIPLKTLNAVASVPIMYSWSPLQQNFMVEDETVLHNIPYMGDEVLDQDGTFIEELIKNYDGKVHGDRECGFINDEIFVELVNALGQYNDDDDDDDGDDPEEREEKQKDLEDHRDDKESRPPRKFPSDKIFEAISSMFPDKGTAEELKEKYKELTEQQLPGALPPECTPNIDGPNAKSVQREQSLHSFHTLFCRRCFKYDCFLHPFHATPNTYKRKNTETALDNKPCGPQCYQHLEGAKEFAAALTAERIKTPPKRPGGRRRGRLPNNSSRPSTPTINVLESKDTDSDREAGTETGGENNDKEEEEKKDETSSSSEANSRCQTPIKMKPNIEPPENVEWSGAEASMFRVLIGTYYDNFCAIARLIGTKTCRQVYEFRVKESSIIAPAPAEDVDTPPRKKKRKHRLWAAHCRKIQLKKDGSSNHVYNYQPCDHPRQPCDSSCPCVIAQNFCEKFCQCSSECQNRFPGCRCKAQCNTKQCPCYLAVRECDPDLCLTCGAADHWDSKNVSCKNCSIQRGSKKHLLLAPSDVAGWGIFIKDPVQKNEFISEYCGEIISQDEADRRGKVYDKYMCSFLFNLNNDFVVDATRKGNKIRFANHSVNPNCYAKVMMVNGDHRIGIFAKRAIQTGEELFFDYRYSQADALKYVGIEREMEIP
Chain of PRC2 (O75530 whole entry partner): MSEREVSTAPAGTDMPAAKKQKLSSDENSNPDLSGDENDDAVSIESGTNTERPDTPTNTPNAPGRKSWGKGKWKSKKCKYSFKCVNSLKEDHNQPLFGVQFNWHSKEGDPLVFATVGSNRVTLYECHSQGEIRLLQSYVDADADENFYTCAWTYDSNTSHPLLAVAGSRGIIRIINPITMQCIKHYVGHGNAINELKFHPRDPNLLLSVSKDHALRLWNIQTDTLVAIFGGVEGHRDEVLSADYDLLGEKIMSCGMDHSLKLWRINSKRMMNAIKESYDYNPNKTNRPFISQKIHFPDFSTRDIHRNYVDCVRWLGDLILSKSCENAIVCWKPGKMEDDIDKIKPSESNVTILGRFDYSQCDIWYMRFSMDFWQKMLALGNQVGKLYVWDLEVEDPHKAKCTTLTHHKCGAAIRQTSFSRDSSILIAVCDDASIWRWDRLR
Chain of PRC2 (Q15022 whole entry partner): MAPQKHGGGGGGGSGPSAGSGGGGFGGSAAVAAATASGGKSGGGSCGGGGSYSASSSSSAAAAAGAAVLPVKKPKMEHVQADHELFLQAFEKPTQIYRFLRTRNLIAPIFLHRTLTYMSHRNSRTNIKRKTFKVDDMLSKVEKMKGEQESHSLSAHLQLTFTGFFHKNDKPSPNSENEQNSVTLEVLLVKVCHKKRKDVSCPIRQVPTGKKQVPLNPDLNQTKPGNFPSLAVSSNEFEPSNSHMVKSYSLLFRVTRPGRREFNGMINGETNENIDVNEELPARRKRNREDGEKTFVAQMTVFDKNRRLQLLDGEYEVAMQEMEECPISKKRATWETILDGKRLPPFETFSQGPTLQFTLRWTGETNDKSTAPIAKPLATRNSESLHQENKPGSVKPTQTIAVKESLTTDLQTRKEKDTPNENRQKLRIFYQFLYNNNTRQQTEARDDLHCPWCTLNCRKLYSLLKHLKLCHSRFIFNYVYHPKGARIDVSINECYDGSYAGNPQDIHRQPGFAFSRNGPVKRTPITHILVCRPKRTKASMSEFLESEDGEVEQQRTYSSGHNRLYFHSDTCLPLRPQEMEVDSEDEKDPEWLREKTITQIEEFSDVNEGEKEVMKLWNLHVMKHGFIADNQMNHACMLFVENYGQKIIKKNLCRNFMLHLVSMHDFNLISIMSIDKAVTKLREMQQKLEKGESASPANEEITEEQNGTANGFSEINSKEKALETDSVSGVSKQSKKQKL

Molecule: C=CC(=O)NCCCNc1nc(N2CCCC2)nc2cc(OC)c(OC)cc12 [compound 3, N-(3-((6,7-Dimethoxy-2-(pyrrolidin-1-yl)quinazolin-4-yl)amino)propyl)acrylamide]
- labeling by MS analysis [1]: no labeling
- Hillslope ([2]; incubation with SETD8 for 1 or 5 hours, both incubation times): 1.2
- enzymatic activity retained by adduct relative to wild-type SETD8 [3]: about 10%
- covalent adduct formation by MS [4]: did not form an adduct
- labeling by MS analysis [5]: no labeling
- covalent adduct formation by MS [6]: formed a single-modified adduct
- labeling by MS analysis [7]: no labeling
- reduction in the H4K20me mark [8]: did not observe significant reduction
- selectivity for SETD8 over other methyltransferases [9]: selective for SETD8 over 30 other methyltransferases
- selectivity for SETD8 over other methyltransferases ([9]; listed as MS453): selective for SETD8 against 28 other methyltransferases
- covalent modification of SETD8 in presence of glutathione ([10]; 5 mM glutathione (GSH)): not affected
- covalent adduct formation by MS [10]: efficiently forms a single-modified covalent adduct

Molecule: C=CC(=O)NCCCN(C)c1nc(N2CCCC2)nc2cc(OC)c(OC)cc12 [compound 4, N-(3-((6,7-Dimethoxy-2-(pyrrolidin-1-yl)quinazolin-4-yl)(methyl)amino)propyl)acrylamide]
- activity in the SETD8 biochemical assay [2]: inactive
- covalent adduct formation by MS [10]: did not covalently modify SETD8

Molecule: nauhoic acid A
- mechanism of action [11]: SAM-competitive
- IC50 ([11]; read-out: potency in vitro): 6.5 µM

Reference: article PMC5148670 (Journal of medicinal chemistry, 2016)
